The source made the active and inactive calls. The rule behind the calls is not given here.
Assays:
[1] = Partition coefficient, log P of the compound; type: physicochemical; conditions: octanol/water
How it was run: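 Calculated log P of neutral form by Crippen fragmentation method.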

LoVo [2] = experiment: Selectivity index, ratio of CC50 for LoVo cells to EC50 for UV irradiated LoVo cells; type: functional, Homo sapiens
How it was run: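 Ratio CC50/EC50 in LoVo cells; both from MTT after 24 h compound exposure (12 nM–200 µM, 1% DMSO), then 24 h more either in the dark or after 30 min irradiation at 360 nm. Mean of three triplicate experiments.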

LoVo [3] = experiment: Photocytotoxicity against UV irradiated human LoVo cells after 24 hrs by MTT assay; type: functional, cell-based
How it was run: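 LoVo cells in DMEM/F-12 1:1 with 10% FBS, plated at 1.75 × 10^4 cells/well overnight. Exposed 24 h to 12 nM–200 µM compound (DMSO, 1% final), washed, fresh medium, irradiated 30 min at 360 nm, then 24 h at 37 °C. MTT absorbance at 540 nm, survival relative to solvent controls; EC50 from mean of three experiments in triplicate.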

LoVo [4] = experiment: Cytotoxicity against human LoVo cells after 24 hrs by MTT assay; type: functional
How it was run: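 Dark cytotoxicity (CC50), LoVo human colorectal adenocarcinoma in DMEM/F-12 1:1 with 10% FBS, 37 °C, 5% CO2. 1.75 × 10^4 cells/well plated overnight; compound 12 nM–200 µM in DMSO (1% final) for 24 h, then washed and fresh medium, kept in dark 24 h more at 37 °C. MTT read at 540 nm; mean of three experiments in triplicate.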

[5] = Induction of pBR322 cross-linking after irradiation by alkaline agarose gel assay; conditions: Escherichia coli
How it was run: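 pBR322 (0.5 µg/sample) with compound 0.62–80 µM (DMSO stock diluted in water), 50 mM phosphate pH 7.5, irradiated on ice 20 min at 360 nm, 120 W. Run on 1% alkaline agarose (50 mM NaOH, 1 mM EDTA), 12 V, 15–16 h, ethidium bromide stain. Value is lowest concentration giving interstrand cross-link band.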

Escherichia coli [6] = experiment: Induction of pBR322 cross-linking after irradiation at 20 mM at pH 5.5 by alkaline agarose gel assay
Escherichia coli [7] = experiment: Induction of pBR322 cross-linking in absence of irradiation by alkaline agarose gel assay
[8] = Homo sapiens, LoVo, light or radiation study, 24 h

| Compound | logP [1] | Ratio CC50/EC50 (LoVo [2]) | EC50 (LoVo [3]; lovo) [µM] | CC50 (LoVo [4]) [µM] | EC50 (LoVo [3]; [8]) [µM] | Minimum concentration for DNA interstrand cross-linking [5] [µM] | Activity (Escherichia coli [6]) | Activity (Escherichia coli [7]) |
| --- | --- | --- | --- | --- | --- | --- | --- | --- |
| COC(=O)[C@@H]1CCCN1Cc1cc2ccccc2c(-c2c(O)c(CN3CCC[C@H]3C(=O)OC)cc3ccccc23)c1O (stereo in doubt; (S,S,S)-5) [listing 1 of 2 here] | 4.81 | >900 | 0.22 | – | – | – | – | – |
| COC(=O)[C@@H]1CCCN1Cc1cc2ccccc2c(-c2c(O)c(CN3CCC[C@H]3C(=O)OC)cc3ccccc23)c1O (stereo in doubt; (R,S,S)-5) [listing 1 of 2 here] | – | >860 | – | > 200 | 0.23 | – | – | – |
| O=C(O)[C@@H]1CCCN1Cc1cc2ccccc2c(-c2c(O)c(CN3CCC[C@H]3C(=O)O)cc3ccccc23)c1O (stereo in doubt; (R,S,S)-6) [listing 1 of 2 here] | – | – | – | > 200 | > 200 | – | – | – |
| NCCCC[C@H](NCc1cc2ccccc2c(-c2c(O)c(CN[C@@H](CCCCN)C(=O)O)cc3ccccc23)c1O)C(=O)O | 3.34 | – | – | > 200 | > 200 | 20 | Active | inactive |
| COC(=O)[C@@H]1CCCN1Cc1cc2ccccc2c(-c2c(O)c(CN3CCC[C@H]3C(=O)OC)cc3ccccc23)c1O (stereo in doubt; (R,S,S)-5) [listing 2 of 2 here] | – | – | – | – | – | 20 | – | inactive |
| COC(=O)[C@H](C)NCc1cc2ccccc2c(-c2c(O)c(CN[C@@H](C)C(=O)OC)cc3ccccc23)c1O | 4.38 | 0.4 | – | 1.5 | 4 | > 40 | – | inactive |
| COC(=O)[C@@H]1CCCN1Cc1cc2ccccc2c(-c2c(O)c(CN3CCC[C@H]3C(=O)OC)cc3ccccc23)c1O (stereo in doubt; (S,S,S)-5) [listing 2 of 2 here] | – | – | – | – | – | 20 | – | inactive |
| C[N+](C)(C)Cc1cc2ccccc2c(-c2c(O)c(C[N+](C)(C)C)cc3ccccc23)c1O | – | – | – | > 200 | > 200 | 1.25 | – | inactive |
| O=C(O)[C@@H]1CCCN1Cc1cc2ccccc2c(-c2c(O)c(CN3CCC[C@H]3C(=O)O)cc3ccccc23)c1O (stereo in doubt; (R,S,S)-6) [listing 2 of 2 here] | – | – | – | – | – | 2.5 | Active | inactive |
| COC(=O)[C@@H](NCc1cc2ccccc2c(-c2c(O)c(CN[C@H](C(=O)OC)C(C)C)cc3ccccc23)c1O)C(C)C | 6.15 | 108 | – | 14 | 0.13 | 5 | – | inactive |
| O=C(O)[C@@H]1CCCN1Cc1cc2ccccc2c(-c2c(O)c(CN3CCC[C@H]3C(=O)O)cc3ccccc23)c1O (stereo in doubt; (S,S,S)-6) [listing 1 of 2 here] | 4.28 | – | – | – | – | – | – | – |
| O=C(O)[C@@H]1CCCN1Cc1cc2ccccc2c(-c2c(O)c(CN3CCC[C@H]3C(=O)O)cc3ccccc23)c1O (stereo in doubt; (S,S,S)-6) [listing 2 of 2 here] | – | – | – | – | – | 2.5 | Active | inactive |
| Cc1cc2cc3c(C)cc(=O)oc3c(C)c2o1 [TRIOXSALEN] | 2.44 | >210 | – | > 200 | 0.94 | < 0.5 | – | inactive |
